Measurements reported in publication PMC7119000 (Phytomedicine, 2013).
Like-named read-outs stand apart in the source and are kept apart here. Each block holds one molecule with its values, some of them ahead of it.

Experiments:
Caco-2 cell monolayers [1] = test: In vitro Caco-2 cell monolayer transport, apical-to-basolateral; format: in vitro ADME, human; details: for Apically loaded amount retained on the apical side: Caco-2 cell transport, authors' unpublished data
In short: (§1)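 Caco-2 cells grown in high-glucose DMEM with 10% FBS and 1% nonessential amino acids at 37 °C, 5% CO2. Seeded at 1.0 × 10^5 cells/cm2 on 4.2 cm2 inserts. Monolayers with TEER >250 Ω cm2 were HBSS-washed and preincubated 1 h at 37 °C. Compound was loaded apically, with samples taken at 0–4 h. Analysed by UPLC–MS/MS; Papp = (dQ/dt)/(A × C0).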

[2] = format: in vivo, rat; details: for AUC(0-t) / Cmax / Tmax: male, SD, rat, plasma, po
[3] = In vitro Caco-2 cell monolayer transport, apical-to-basolateral; format: in vitro ADME, human; details: human, Caco-2
In short: as §1

Caco-2 cell monolayers [4] = details: flavonoids glucosides; ref the previous report; cited from earlier work

Structure (SMILES): O=c1c(O[C@@H]2O[C@H](CO)[C@H](O)[C@H](O)[C@H]2O)c(-c2ccc(O)c(O)c2)oc2cc(O)cc(O)c12 [hyperin]
Apically loaded amount retained on the apical side (Caco-2 cell monolayers [1]): about 100%

AUC(0-t) ([2]; 25 mg/kg): 658 ng·h/mL | Cmax ([2]; 25 mg/kg): 284 ± 76.8 ng/mL | Tmax ([2]; 25 mg/kg): 13.8 min | AUC(0-t) ([2]; 10 ml/kg): 541 ng·h/mL | Cmax ([2]; 10 ml/kg): 236 ± 61.2 ng/mL | Tmax ([2]; 10 ml/kg): 30 min | AUC increased to, compared to control ([2]; with COS 25 mg/kg, rats, oral): 122% | Papp A→B at 4 h [3]: 19 ± 3.35 ×10⁻⁶ cm/s | Papp-value increased to, compared to control (Caco-2 cell monolayers [1]; with addition of 0.1% (w/v) of COS): 9800%
Structure (SMILES): O=C(/C=C/c1ccc(O)c(O)c1)O[C@@H]1C[C@](O)(C(=O)O)C[C@@H](O)[C@H]1O [Chlorogenic acid]

Apically loaded amount retained on the apical side (Caco-2 cell monolayers [1]): about 100%
Structure (SMILES): O=c1cc(-c2ccc(O)c(O)c2)oc2cc(O[C@@H]3O[C@H](CO)[C@@H](O)[C@H](O)[C@H]3O)cc(O)c12 [Galuteolin]
Absorption into Caco-2 cell (Caco-2 cell monolayers [4]): cannot be well absorbed

Structure (SMILES): O=c1c(O[C@@H]2O[C@H](CO)[C@H](O)[C@H](O)[C@H]2O)c(-c2ccc(O)c(O)c2)oc2cc(O)cc(O)c12 [Hyperoside]
Absorption into Caco-2 cell (Caco-2 cell monolayers [4]): cannot be well absorbed

Structure (SMILES): O=c1cc(-c2ccc(O)c(O)c2)oc2cc(O[C@@H]3O[C@H](CO)[C@H](O)[C@H](O)[C@H]3O)cc(O)c12 [Luteolin-7-o--β-D-galactoside]
Absorption into Caco-2 cell (Caco-2 cell monolayers [4]): cannot be well absorbed

Apically loaded amount retained on the apical side (Caco-2 cell monolayers [1]): about 100%
Structure (SMILES): C[C@@H]1O[C@@H](OC[C@H]2O[C@@H](Oc3c(-c4ccc(O)c(O)c4)oc4cc(O)cc(O)c4c3=O)[C@H](O)[C@@H](O)[C@@H]2O)[C@H](O)[C@H](O)[C@H]1O [Rutin]
Absorption into Caco-2 cell (Caco-2 cell monolayers [4]): cannot be well absorbed
